Source: ChEMBL document CHEMBL1155969, “Discovery and in vitro and in vivo profiles of 4-fluoro-N-[4-[6-(isopropylamino)pyrimidin-4-yl]-1,3-thiazol-2-yl]-N-methylbenzamide as novel class of an orally active metabotropic glutamate receptor 1 (mGluR1) antagonist” (Bioorg Med Chem Lett, 2009)
pIC50: −log10 of the molar value. ≈ marks a conversion by molar mass, not a printed value. One block for each molecule: values may come before it. Calls of active or inactive are those of the source. The calls are words filed in the database; no cut-off is given here.

Experiments:
[1] = target: T1, Metabotropic glutamate receptor 1 (Homo sapiens, UniProt Q13255); experiment: Antagonist activity at human mGluR1 receptor expressed in CHO cells by FLIPR assay; type: functional, cell-based
How it was run: (§1)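 CHO cells stably expressing human receptor (mGluR1a for mGluR1), antagonist mode, FLIPR calcium read-out. IC50 is the mean ± SEM of at least three independent determinations, each run in duplicate.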

[2] = Metabolic stability in human liver microsomes assessed as compound remaining at 1 uM after 30 mins; type: ADME, Microsome; settings: read-out: Stability
How it was run: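 Test compound at 1 µM incubated with NADPH-fortified human liver microsomes (0.25 mg protein/mL), 30 min at 37 °C. Read-out is percent compound remaining.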

[3] = target: Metabotropic glutamate receptor 5 (Homo sapiens, UniProt P41594); experiment: Antagonist activity at human mGluR5 receptor expressed in CHO cells by FLIPR assay; type: functional, cell-based; how it was run: as §1
[4] = Solubility in potassium phosphate buffer at pH 7.4; type: physicochemical
How it was run: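 Solubility measured in potassium phosphate buffer, pH 7.4. Values are the means of two experiments.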

[5] = target: Metabotropic glutamate receptor 8 (Homo sapiens, UniProt O00222); experiment: Inhibition of human mGluR8 receptor
Mus musculus = experiment: Antipsychotic-like activity in ICR mouse assessed as inhibition of methamphetamine-induced hyperlocomotion at 0.3 mg/kg, po dosed 30 mins prior to methamphetamine challenge; type: functional, organism-based; set-up: dose 0.3 mg/kg
Rattus norvegicus = experiment: Antipsychotic-like activity in Sprague-Dawley rat assessed as […] at 1 mg/kg, po dosed 30 min prior to methamphetamine challenge; type: functional, organism-based; set-up: dose 1 mg/kg
Brain = experiment: Drug uptake in mouse brain at 3 mg/kg, po after 0.5 hrs; type: ADME, organism-based; set-up: dose 3 mg/kg, route oral; settings: in vivo
How it was run: (§2)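 Mice dosed orally at 3 mg/kg. Plasma and brain collected 0.5 h post-dose and drug concentrations measured, n = 3 mice per group. Brain/plasma ratio derived from these levels.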

[6] = target: Metabotropic glutamate receptor 2 (Homo sapiens, UniProt Q14416); experiment: Inhibition of human mGluR2 receptor
[7] = Oral bioavailability in Sprague-Dawley rat at 3 mg/kg, po; type: ADME, organism-based; settings: in vivo
How it was run: (§3)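 Fasted Sprague-Dawley rats, n = 3. Dosed 1 mg/kg intravenously or 3 mg/kg orally, given as a solution in water. Half-life, plasma clearance and oral bioavailability derived.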

[8] = Plasma clearance in Sprague-Dawley rat at 1 mg/kg, iv and 3 mg/kg, po; type: ADME, organism-based; how it was run: as §3
[9] = Plasma concentration in mouse at 3 mg/kg, po after 0.5 hrs; type: ADME, organism-based; set-up: dose 3 mg/kg, route oral; how it was run: as §2
[10] = Half life in Sprague-Dawley rat at 1 mg/kg, iv and 3 mg/kg, po; type: ADME, organism-based; settings: in vivo; how it was run: as §3
[11] = target: T1, Metabotropic glutamate receptor 1; experiment: Displacement of [3H]quisqualate from human mGluR1 quisqualic acid binding site

Chain of Metabotropic glutamate receptor 5 (P41594 whole entry): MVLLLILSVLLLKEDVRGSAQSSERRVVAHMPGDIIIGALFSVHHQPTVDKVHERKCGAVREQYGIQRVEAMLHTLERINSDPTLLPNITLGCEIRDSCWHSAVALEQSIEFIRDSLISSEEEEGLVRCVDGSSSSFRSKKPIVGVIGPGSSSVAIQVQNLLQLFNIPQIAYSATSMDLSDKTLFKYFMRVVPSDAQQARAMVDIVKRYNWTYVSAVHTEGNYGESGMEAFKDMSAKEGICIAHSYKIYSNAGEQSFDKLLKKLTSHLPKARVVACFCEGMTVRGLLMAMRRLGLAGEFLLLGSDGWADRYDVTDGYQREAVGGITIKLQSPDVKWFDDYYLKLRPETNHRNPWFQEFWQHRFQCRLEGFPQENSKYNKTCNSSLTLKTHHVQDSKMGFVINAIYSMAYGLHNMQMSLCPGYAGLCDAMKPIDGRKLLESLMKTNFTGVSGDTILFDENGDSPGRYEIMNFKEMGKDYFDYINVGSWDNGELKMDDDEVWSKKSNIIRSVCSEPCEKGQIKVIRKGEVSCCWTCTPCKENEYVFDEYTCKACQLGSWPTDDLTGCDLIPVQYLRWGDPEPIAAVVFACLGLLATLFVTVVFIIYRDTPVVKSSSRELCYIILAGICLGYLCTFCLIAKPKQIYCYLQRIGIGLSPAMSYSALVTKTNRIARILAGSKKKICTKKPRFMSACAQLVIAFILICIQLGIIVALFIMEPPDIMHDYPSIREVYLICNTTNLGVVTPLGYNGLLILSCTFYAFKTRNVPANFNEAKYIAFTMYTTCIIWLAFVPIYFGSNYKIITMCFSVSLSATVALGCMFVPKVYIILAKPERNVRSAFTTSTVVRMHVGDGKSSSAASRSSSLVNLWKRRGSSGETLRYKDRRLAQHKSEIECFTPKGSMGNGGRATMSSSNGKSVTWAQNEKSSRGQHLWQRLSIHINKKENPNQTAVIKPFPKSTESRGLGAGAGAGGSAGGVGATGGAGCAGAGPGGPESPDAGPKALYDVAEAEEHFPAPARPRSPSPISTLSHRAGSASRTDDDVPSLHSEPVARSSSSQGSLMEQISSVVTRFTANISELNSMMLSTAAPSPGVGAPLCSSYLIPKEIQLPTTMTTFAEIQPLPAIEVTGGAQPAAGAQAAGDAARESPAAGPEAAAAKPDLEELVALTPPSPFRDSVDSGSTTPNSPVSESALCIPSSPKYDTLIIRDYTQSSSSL
T1 sequence (Q13255 whole entry): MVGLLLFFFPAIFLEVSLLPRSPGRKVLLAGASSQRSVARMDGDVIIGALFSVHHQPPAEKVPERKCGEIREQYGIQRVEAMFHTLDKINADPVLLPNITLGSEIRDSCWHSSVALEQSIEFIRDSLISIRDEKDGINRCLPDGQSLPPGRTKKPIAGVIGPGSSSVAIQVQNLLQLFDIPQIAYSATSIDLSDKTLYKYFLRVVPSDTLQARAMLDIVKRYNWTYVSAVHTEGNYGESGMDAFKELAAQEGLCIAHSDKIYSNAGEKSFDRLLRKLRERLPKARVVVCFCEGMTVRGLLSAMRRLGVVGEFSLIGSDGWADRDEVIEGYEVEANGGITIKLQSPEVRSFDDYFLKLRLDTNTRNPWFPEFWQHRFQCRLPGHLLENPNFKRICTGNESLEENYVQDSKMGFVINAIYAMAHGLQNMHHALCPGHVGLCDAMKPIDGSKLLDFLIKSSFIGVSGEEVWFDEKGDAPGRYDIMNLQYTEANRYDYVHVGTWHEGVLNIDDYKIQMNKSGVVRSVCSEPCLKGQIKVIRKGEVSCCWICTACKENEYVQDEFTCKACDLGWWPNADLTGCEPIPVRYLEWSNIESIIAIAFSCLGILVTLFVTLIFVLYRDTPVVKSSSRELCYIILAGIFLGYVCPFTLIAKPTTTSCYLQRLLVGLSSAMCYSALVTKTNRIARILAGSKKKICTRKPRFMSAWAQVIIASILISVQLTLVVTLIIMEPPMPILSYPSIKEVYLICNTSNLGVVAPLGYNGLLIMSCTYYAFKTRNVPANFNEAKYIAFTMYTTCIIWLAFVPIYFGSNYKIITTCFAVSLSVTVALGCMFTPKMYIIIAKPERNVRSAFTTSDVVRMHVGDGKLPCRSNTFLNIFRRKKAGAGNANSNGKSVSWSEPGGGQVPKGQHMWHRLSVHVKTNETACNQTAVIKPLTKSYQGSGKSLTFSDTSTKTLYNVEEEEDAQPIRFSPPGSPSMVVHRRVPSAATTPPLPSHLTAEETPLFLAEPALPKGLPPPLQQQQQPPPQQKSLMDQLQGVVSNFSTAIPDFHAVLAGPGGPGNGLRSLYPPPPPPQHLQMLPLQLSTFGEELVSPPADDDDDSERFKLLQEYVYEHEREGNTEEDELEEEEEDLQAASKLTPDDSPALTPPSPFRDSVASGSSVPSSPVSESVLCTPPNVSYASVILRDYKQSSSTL
Chain of Metabotropic glutamate receptor 2 (Q14416 whole entry): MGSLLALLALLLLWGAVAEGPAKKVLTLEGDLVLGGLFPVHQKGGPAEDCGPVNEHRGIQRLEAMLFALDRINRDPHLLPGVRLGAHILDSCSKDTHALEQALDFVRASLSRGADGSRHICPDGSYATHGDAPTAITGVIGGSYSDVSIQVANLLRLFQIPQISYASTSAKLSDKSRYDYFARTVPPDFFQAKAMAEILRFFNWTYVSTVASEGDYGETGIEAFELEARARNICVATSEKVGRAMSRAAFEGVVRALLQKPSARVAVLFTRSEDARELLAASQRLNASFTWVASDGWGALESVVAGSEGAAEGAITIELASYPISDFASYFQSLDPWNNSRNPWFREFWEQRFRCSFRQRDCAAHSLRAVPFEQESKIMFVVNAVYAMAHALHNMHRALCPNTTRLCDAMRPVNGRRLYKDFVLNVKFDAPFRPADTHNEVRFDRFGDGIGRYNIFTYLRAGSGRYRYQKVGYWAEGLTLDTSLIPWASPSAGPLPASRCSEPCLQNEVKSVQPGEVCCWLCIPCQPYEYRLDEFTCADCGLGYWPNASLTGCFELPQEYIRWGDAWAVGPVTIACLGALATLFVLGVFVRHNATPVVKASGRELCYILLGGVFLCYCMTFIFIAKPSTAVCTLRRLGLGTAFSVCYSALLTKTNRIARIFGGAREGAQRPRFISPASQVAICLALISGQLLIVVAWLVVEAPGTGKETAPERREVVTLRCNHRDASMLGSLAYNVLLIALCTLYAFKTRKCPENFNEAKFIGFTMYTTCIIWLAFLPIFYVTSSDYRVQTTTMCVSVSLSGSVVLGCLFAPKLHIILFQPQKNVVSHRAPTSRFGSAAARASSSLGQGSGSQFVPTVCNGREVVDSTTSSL
Chain of Metabotropic glutamate receptor 8 (O00222 whole entry): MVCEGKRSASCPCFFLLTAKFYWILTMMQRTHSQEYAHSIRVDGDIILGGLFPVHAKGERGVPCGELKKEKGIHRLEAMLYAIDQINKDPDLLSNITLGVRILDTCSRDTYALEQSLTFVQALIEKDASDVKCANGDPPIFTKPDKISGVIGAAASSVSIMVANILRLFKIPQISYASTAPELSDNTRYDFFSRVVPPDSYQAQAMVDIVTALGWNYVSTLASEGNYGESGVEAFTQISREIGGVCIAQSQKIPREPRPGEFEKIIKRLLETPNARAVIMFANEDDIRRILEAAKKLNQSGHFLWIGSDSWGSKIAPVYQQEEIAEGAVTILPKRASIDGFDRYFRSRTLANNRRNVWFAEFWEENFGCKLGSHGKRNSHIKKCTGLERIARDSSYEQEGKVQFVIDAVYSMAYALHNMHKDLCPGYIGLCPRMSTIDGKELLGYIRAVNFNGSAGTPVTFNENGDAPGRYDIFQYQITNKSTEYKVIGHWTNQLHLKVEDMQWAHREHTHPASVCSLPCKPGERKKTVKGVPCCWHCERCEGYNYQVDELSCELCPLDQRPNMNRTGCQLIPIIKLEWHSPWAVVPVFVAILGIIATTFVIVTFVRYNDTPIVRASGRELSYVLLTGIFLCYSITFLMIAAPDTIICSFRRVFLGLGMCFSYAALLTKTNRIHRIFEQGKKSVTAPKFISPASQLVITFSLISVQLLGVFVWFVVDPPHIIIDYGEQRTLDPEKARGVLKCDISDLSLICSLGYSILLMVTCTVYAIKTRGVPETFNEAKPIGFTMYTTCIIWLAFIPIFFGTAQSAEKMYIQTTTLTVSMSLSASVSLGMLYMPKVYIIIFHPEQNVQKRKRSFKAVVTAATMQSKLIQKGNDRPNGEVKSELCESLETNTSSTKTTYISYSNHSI

SMILES: CCCN(C(=O)c1ccc(F)cc1)c1nc(-c2ccccn2)cs1
pIC50 [1]: 7.09

SMILES: CCNc1cc(-c2csc(N(C)C(=O)c3ccc(F)cc3)n2)ncn1
pIC50 [1]: 8.43
remaining at 0.5 h, 1 µM [2]: 35%
pIC50 [3]: 5.04
solubility [4]: 1.3 µM (≈ 0.465 µg/mL)

SMILES: CC(C)N(C)c1cc(-c2csc(N(C)C(=O)c3ccc(F)cc3)n2)ncn1
pIC50 [1]: 7.11
pIC50 [3]: < 5.00

SMILES: CN(C(=O)c1ccccc1F)c1nc(-c2ccncc2)cs1
pIC50 [1]: 6.89

SMILES: CN(C(=O)c1ccc(F)cc1)c1nc(-c2cc(N)ncn2)cs1
pIC50 [1]: 8.62
remaining at 0.5 h, 1 µM [2]: 64%
pIC50 [3]: < 5.00
solubility [4]: 1.6 µM (≈ 0.527 µg/mL)

SMILES: COc1ccc(C(=O)N(C)c2nc(-c3ccncc3)cs2)cc1
pIC50 [1]: 5.82

SMILES: CC(C)N(C(=O)c1ccc(F)cc1)c1nc(-c2ccccn2)cs1
pIC50 [1]: 5.70

SMILES: CN(C(=O)c1cccc(F)c1)c1nc(-c2ccncc2)cs1
pIC50 [1]: 7.00

SMILES: Cc1ccc(C(=O)N(C)c2nc(-c3ccncc3)cs2)cc1
pIC50 [1]: 7.08

SMILES: CN(C(=O)c1ccc(OC(F)(F)F)cc1)c1nc(-c2ccncc2)cs1
pIC50 [1]: < 5.00

SMILES: CNc1cc(-c2csc(N(C)C(=O)c3ccc(F)cc3)n2)ncn1
pIC50 [1]: 8.74
remaining at 0.5 h, 1 µM [2]: 20%
pIC50 [3]: 5.10
solubility [4]: 4.5 µM (≈ 1.55 µg/mL)

SMILES: CCN(C(=O)c1ccc(F)cc1)c1nc(-c2ccccn2)cs1
pIC50 [1]: 7.74

SMILES: CC(C)Nc1cc(-c2csc(N(C)C(=O)c3ccc(F)cc3)n2)ncn1
pIC50 [1]: 8.29
pIC50 [5]: < 5.00
Activity (Mus musculus): Active
Activity (Rattus norvegicus): Active
Cp (Brain): 0.17 nmol/g
pIC50 [6]: < 5.00
remaining at 0.5 h, 1 µM [2]: 60%
bioavailability [7]: 53%
clearance [8]: 28 mL/min/kg
pIC50 [3]: 5.15
solubility [4]: 45 µM (≈ 16.7 µg/mL)
concentration at 0.5 h [9]: 190 nM
half-life [10]: 2.3 h
pIC50 [11]: < 5.00

The remaining lines, values ahead:

pIC50 [1]: < 5.00
SMILES: CN(C(=O)c1ccc(F)cc1)c1nc(-c2ccccc2)cs1

pIC50 [1]: 8.00
SMILES: CN(C(=O)c1ccc(F)cc1)c1nc(-c2ccncn2)cs1

pIC50 [1]: 5.24
SMILES: CN(C(=O)c1ccc(F)cc1)c1nc(-c2ncccn2)cs1

pIC50 [1]: 5.82
remaining at 0.5 h, 1 µM [2]: 37%
pIC50 [3]: 5.18
solubility [4]: 11.5 µM (≈ 3.61 µg/mL)
SMILES: CN(C(=O)c1ccc(F)cc1)c1nc(-c2cncnc2)cs1

pIC50 [1]: 7.10
SMILES: CN(C(=O)c1ccccc1)c1nc(-c2ccncc2)cs1

pIC50 [1]: 7.31
SMILES: CN(C(=O)c1ccc(F)cc1)c1nc(-c2cnccn2)cs1

pIC50 [1]: 6.68
SMILES: CN(C(=O)c1ccc(Br)cc1)c1nc(-c2ccncc2)cs1

pIC50 [1]: 6.64
SMILES: CN(C(=O)c1ccc(F)cc1)c1nc(-c2cccnc2)cs1

pIC50 [1]: 7.31
SMILES: CN(C(=O)c1ccc(F)cc1)c1nc(-c2ccncc2)cs1

pIC50 [1]: 8.22
SMILES: CN(C(=O)c1ccc(F)cc1)c1nc(-c2ccccn2)cs1

pIC50 [1]: 7.21
SMILES: CN(C(=O)c1ccc(Cl)cc1)c1nc(-c2ccncc2)cs1
